≈ marks a conversion by molar mass, not a printed value. Calls of active or inactive are those of the source. The rule behind the calls is not given here.
Tests used:
Escherichia coli [1] = assay: Antibacterial activity against Escherichia coli ATCC 25922 at < 256 ug/mL after 18 to 24 hrs by CA-SFM and NCCLS-based broth microdilution method; format: functional, organism-based
Staphylococcus aureus [2] = assay: Antibacterial activity against Staphylococcus aureus ATCC 25923 at < 256 ug/mL after 18 to 24 hrs by CA-SFM and NCCLS-based broth microdilution method; format: functional, organism-based
Staphylococcus aureus [3] = assay: Antibacterial activity against Staphylococcus aureus ATCC 29213 at < 256 ug/mL after 18 to 24 hrs by CA-SFM and NCCLS-based broth microdilution method; format: functional, organism-based
Enterococcus faecalis [4] = assay: Antibacterial activity against Enterococcus faecalis ATCC 29212 at < 256 ug/mL after 18 to 24 hrs by CA-SFM and NCCLS-based broth microdilution method; format: functional, organism-based
Pseudomonas aeruginosa [5] = assay: Antibacterial activity against Pseudomonas aeruginosa ATCC 27853 at < 256 ug/mL after 18 to 24 hrs by CA-SFM and NCCLS-based broth microdilution method; format: functional, organism-based
Escherichia coli [6] = assay: Antibacterial activity against Escherichia coli ATCC 25922 after 18 to 24 hrs by CA-SFM and NCCLS-based broth microdilution method; format: functional
Outline: (§1)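 MIC determined in liquid phase by broth microdilution in U-bottom 96-well plates. Bacteria were grown in Mueller-Hinton broth or agar, and isolate purity was checked at each test by colony morphology and Gram stain. The final inoculum was 1×10^5 CFU/mL, with a series of drug concentrations added. Plates were incubated 18–24 h at 35 °C, and growth was read by absorbance at 540 nm. MIC is expressed in µmol/L and µg/mL.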

Staphylococcus aureus [7] = assay: Antibacterial activity against Staphylococcus aureus ATCC 25923 after 18 to 24 hrs by CA-SFM and NCCLS-based broth microdilution method; format: functional; outline: as §1
Staphylococcus aureus [8] = assay: Antibacterial activity against Staphylococcus aureus ATCC 29213 after 18 to 24 hrs by CA-SFM and NCCLS-based broth microdilution method; format: functional; outline: as §1
Enterococcus faecalis [9] = assay: Antibacterial activity against Enterococcus faecalis ATCC 29212 after 18 to 24 hrs by CA-SFM and NCCLS-based broth microdilution method; format: functional; outline: as §1
Pseudomonas aeruginosa [10] = assay: Antibacterial activity against Pseudomonas aeruginosa ATCC 27853 after 18 to 24 hrs by CA-SFM and NCCLS-based broth microdilution method; format: functional; outline: as §1

| Compound | Activity (Escherichia coli [1]) | Activity (Staphylococcus aureus [2]) | Activity (Staphylococcus aureus [3]) | Activity (Enterococcus faecalis [4]) | Activity (Pseudomonas aeruginosa [5]) | MIC (Escherichia coli [6]) | MIC (Staphylococcus aureus [7]) | MIC (Staphylococcus aureus [8]) | MIC (Enterococcus faecalis [9]) | MIC (Pseudomonas aeruginosa [10]) |
| --- | --- | --- | --- | --- | --- | --- | --- | --- | --- | --- |
| O=C([O-])C(F)(F)F.[Na+] | inactive | inactive | inactive | inactive | inactive |  |  |  |  |  |
| NCCc1cc2c(O)c(c1)Cc1cc(CCN)cc(c1O)Cc1cc(CCN)cc(c1OCCCO)Cc1cc(CCN)cc(c1O)C2 |  |  |  |  |  | 110 µM (≈ 72 µg/mL) | 220 µM (≈ 144 µg/mL) | 220 µM (≈ 144 µg/mL) | > 220 µM | 220 µM (≈ 144 µg/mL) |
| CCn1cc(C(=O)O)c(=O)c2ccc(C)nc21 [NALIDIXIC ACID] |  |  |  |  |  | 100 µM (≈ 23.2 µg/mL) | 200 µM (≈ 46.4 µg/mL) | 200 µM (≈ 46.4 µg/mL) | 200 µM (≈ 46.4 µg/mL) | 200 µM (≈ 46.4 µg/mL) |
| CCn1cc(C(=O)OCCCOc2c3cc(CCN)cc2Cc2cc(CCN)cc(c2O)Cc2cc(CCN)cc(c2O)Cc2cc(CCN)cc(c2O)C3)c(=O)c2ccc(C)nc21 |  |  |  |  |  | 25 µM (≈ 21.7 µg/mL) | 50 µM (≈ 43.5 µg/mL) | 50 µM (≈ 43.5 µg/mL) | 100 µM (≈ 86.9 µg/mL) | 100 µM (≈ 86.9 µg/mL) |
